# Reference: ChEMBL document CHEMBL1141663, “Synthesis and antibacterial activity of bis-[2-hydroxy-3-(1,7,8,9,10-pentamethyl-3,5-dioxo-4-aza-tricyclo[5.2.1.0(2,6)]dec-8-en-4-yloxy)-propyl]-dimethyl-ammonium chloride” (2008)
# Calls of active or inactive are those of the source. The rule behind the calls is not given here.
# Tests used:
# [1] = system: Staphylococcus aureus; assay: Antibacterial activity against methicillin-resistant Staphylococcus aureus 5/04 isolates after 18 hrs; format: functional
# Procedure, shortened: (§1)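 Agar-dilution MIC on Mueller–Hinton II agar per CLSI guidelines. Aqueous test solutions were added to liquid agar to give two dilution series across 6.25–400 µg/mL. Solidified plates were spot-inoculated with 2 µL aliquots to a final inoculum of 10^4 […]. […] Strains were standard S. aureus strains or hospital patient isolates typed MSSA/MRSA.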
# [2] = system: Staphylococcus aureus; assay: Antibacterial activity against methicillin-resistant Staphylococcus aureus 48/05 isolates after 18 hrs; format: functional; procedure, shortened: as §1
# [3] = system: Staphylococcus aureus; assay: Antibacterial activity against methicillin-susceptible Staphylococcus aureus 14/04 isolates after 18 hrs; format: functional; procedure, shortened: as §1
# [4] = system: Enterococcus hirae; assay: Antibacterial activity against Enterococcus hirae ATCC 10541 at 100 ug/disk […] by disc-diffusion method; format: functional; conditions: read-out: IZ
# [5] = system: Enterococcus hirae; assay: Antibacterial activity against Enterococcus hirae ATCC 10541 at 400 ug/disk after 24 to 48 hrs by disc-diffusion method; format: functional; conditions: read-out: IZ
# [6] = system: Staphylococcus aureus; assay: Antibacterial activity against methicillin-susceptible Staphylococcus aureus 101/06 isolates after 18 hrs; format: functional; procedure, shortened: as §1
# [7] = system: Staphylococcus aureus; assay: Antibacterial activity against methicillin-resistant Staphylococcus aureus 19/04 isolates after 18 hrs; format: functional; procedure, shortened: as §1
# [8] = system: Staphylococcus aureus; assay: Antibacterial activity against Staphylococcus aureus ATCC 29213 at 100 ug/disk after 24 to 48 hrs by disc-diffusion method; format: functional; conditions: read-out: IZ
# [9] = system: Staphylococcus aureus; assay: Antibacterial activity against methicillin-susceptible Staphylococcus aureus 6/04 isolates after 18 hrs; format: functional; procedure, shortened: as §1
# [10] = system: Candida albicans; assay: Antimicrobial activity against Candida albicans ATCC 10231 at 100 ug/disk after 24 to 48 hrs by disc-diffusion method; format: functional, organism-based
# Procedure, shortened: (§2)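 Antifungal disc diffusion on YNB agar under CLSI guidelines. Sterile 10 mm filter-paper discs were loaded from aqueous solution with 100 or 400 µg of compound per disc. Plates were read after 24–48 h incubation at 30 °C.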
# [11] = system: Staphylococcus aureus; assay: Antibacterial activity against methicillin-susceptible Staphylococcus aureus 98/06 isolates after 18 hrs; format: functional; procedure, shortened: as §1
# [12] = system: Bordetella bronchiseptica; assay: Antibacterial activity against Bordetella bronchiseptica ATCC 4617 at 100 ug/disk […] by disc-diffusion method; format: functional; conditions: read-out: IZ
# [13] = system: Staphylococcus aureus; assay: Antibacterial activity against methicillin-susceptible Staphylococcus aureus 4/04 isolates after 18 hrs; format: functional; procedure, shortened: as §1
# [14] = system: Staphylococcus aureus; assay: Antibacterial activity against methicillin-susceptible Staphylococcus aureus 72/05 isolates after 18 hrs; format: functional; procedure, shortened: as §1
# [15] = system: Escherichia coli; assay: Antibacterial activity against Escherichia coli ATCC 25922 at 100 ug/disk […] by disc-diffusion method; format: functional, organism-based
# [16] = system: Staphylococcus aureus; assay: Antibacterial activity against methicillin-resistant Staphylococcus aureus 83/05 isolates after 18 hrs; format: functional; procedure, shortened: as §1
# [17] = system: Staphylococcus aureus; assay: Antibacterial activity against Staphylococcus aureus ATCC 29213 at 400 ug/disk […] by disc-diffusion method; format: functional; conditions: read-out: IZ
# [18] = system: Staphylococcus aureus; assay: Antibacterial activity against methicillin-susceptible Staphylococcus aureus 69/05 isolates after 18 hrs; format: functional; procedure, shortened: as §1
# [19] = system: Staphylococcus aureus; assay: Antibacterial activity against methicillin-resistant Staphylococcus aureus 55/05 isolates after 18 hrs; format: functional; procedure, shortened: as §1
# [20] = system: Staphylococcus aureus; assay: Antibacterial activity against methicillin-resistant Staphylococcus aureus 91/06 isolates after 18 hrs; format: functional; procedure, shortened: as §1
# [21] = system: Candida albicans; assay: Antimicrobial activity against Candida albicans ATCC 10231 at 400 ug/disk after 24 to 48 hrs by disc-diffusion method; format: functional; conditions: read-out: IZ; procedure, shortened: as §2
# [22] = system: Staphylococcus aureus; assay: Antibacterial activity against Staphylococcus aureus ATCC 6538P after 18 hrs; format: functional; procedure, shortened: as §1
# [23] = system: Staphylococcus aureus; assay: Antibacterial activity against methicillin-susceptible Staphylococcus aureus 3/04 isolates after 18 hrs; format: functional; procedure, shortened: as §1
# [24] = system: Staphylococcus aureus; assay: Antibacterial activity against methicillin-susceptible Staphylococcus aureus 38/05 isolates after 18 hrs; format: functional; procedure, shortened: as §1
# [25] = system: Bacillus subtilis; assay: Antibacterial activity against Bacillus subtilis ATCC 6633 at 100 ug/disk […] by disc-diffusion method; format: functional; conditions: read-out: IZ
# [26] = system: Bordetella bronchiseptica; assay: Antibacterial activity against Bordetella bronchiseptica ATCC 4617 at 400 ug/disk […] by disc-diffusion method; format: functional; conditions: read-out: IZ
# [27] = system: Staphylococcus aureus; assay: Antibacterial activity against methicillin-susceptible Staphylococcus aureus 7/04 isolates after 18 hrs; format: functional; procedure, shortened: as §1
# [28] = system: Staphylococcus aureus; assay: Antibacterial activity against methicillin-susceptible Staphylococcus aureus 49/05 isolates after 18 hrs; format: functional; procedure, shortened: as §1
# [29] = system: Pseudomonas aeruginosa; assay: Antibacterial activity against Pseudomonas aeruginosa ATCC 15442 at 400 ug/disk […] by disc-diffusion method; format: functional, organism-based
# [30] = system: Staphylococcus aureus; assay: Antibacterial activity against methicillin-resistant Staphylococcus aureus 1/04 isolates after 18 hrs; format: functional; procedure, shortened: as §1
# [31] = system: Staphylococcus aureus; assay: Antibacterial activity against methicillin-susceptible Staphylococcus aureus 60/05 isolates after 18 hrs; format: functional; procedure, shortened: as §1
# [32] = system: Staphylococcus aureus; assay: Antibacterial activity against Staphylococcus aureus ATCC 25923 after 18 hrs; format: functional; conditions: ATCC 25923, 18 h; procedure, shortened: as §1
# [33] = system: Staphylococcus aureus; assay: Antibacterial activity against methicillin-susceptible Staphylococcus aureus 28/04 isolates after 18 hrs; format: functional; procedure, shortened: as §1
compound,measurement,setting,value
CC1=C(C)C2(C)C3C(=O)N(OCC(O)C[N+](C)(C)CC(O)CON4C(=O)C5C(C4=O)C4(C)C(C)=C(C)C5(C)C4C)C(=O)C3C1(C)C2C.[Cl-] (stereo not drawn),MIC,[1],200 µg/mL
same,MIC,[2],100 µg/mL
same,MIC,[3],25 µg/mL
same,zone of inhibition at 100 µg/disc,[4],14 mm
same,zone of inhibition at 400 µg/disc,[5],18 mm
same,MIC,[6],50 µg/mL
same,MIC,[7],200 µg/mL
same,zone of inhibition at 100 µg/disc,[8],14 mm
same,MIC,[9],25 µg/mL
same,Activity,[10],inactive
same,MIC,[11],100 µg/mL
same,zone of inhibition at 100 µg/disc,[12],13 mm
same,MIC,[13],25 µg/mL
same,MIC,[14],50 µg/mL
same,Activity,[15],inactive
same,MIC,[16],50 µg/mL
same,zone of inhibition at 400 µg/disc,[17],24 mm
same,MIC,[18],25 µg/mL
same,MIC,[19],100 µg/mL
same,MIC,[20],100 µg/mL
same,zone of inhibition at 400 µg/disc,[21],14 mm
same,MIC,[22],50 µg/mL
same,MIC,[23],25 µg/mL
same,MIC,[24],50 µg/mL
same,zone of inhibition at 100 µg/disc,[25],25 mm
same,zone of inhibition at 400 µg/disc,[26],21 mm
same,MIC,[27],25 µg/mL
same,MIC,[28],25 µg/mL
same,Activity,[29],inactive
same,MIC,[30],50 µg/mL
same,MIC,[31],25 µg/mL
same,MIC,[32],50 µg/mL
same,MIC,[33],50 µg/mL
